From PubChem
Hits are enriched below; roughly 2% of the tested compounds scored in any of these assays.
CaV13 FRET inh – Primary screen for inhibitors of IQ motif and Ca2+-dependent inactivation inhibitor domain binding in CACNA1D, Förster resonance energy transfer in living cells, … | HEK cells, CFP/YFP FRET ICDI-IQ, plate reader, 10 min; percent FRET-ratio fall versus neutral wells | inhibition, % at 12.3 µM | AID 743397 | 340,000 compounds, 0.098% hits;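 active means mean replicate inhibition of at least 30% and at least 1% of replicates passing that level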
LGR2 inh – blocks bursicon-induced cAMP signaling via Drosophila LGR2; HEK293 LGR2, CRE-luciferase, bursicon-stimulated, 4 h; inhibition, % at 9.99 µM; 380,000 compounds, 0.35% hits;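 active means drop in luminescence signal, shown as inhibition above about 50% in the replicate tests, limit read from the data, passing the limit was not always enough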;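 further: agonist challenge used bursicon conditioned medium at about half maximal strength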
Xi reactivation – X-chromosome reactivation activator. 360,000 compounds, 0.055% hits. activation, % at 7.58 µM. XiGFP mouse fibroblasts, % GFP-positive cells imaging, 3 d; cells co-treated with 5-aza-dC sensitizer; scaled so ellipticine positive control = 100%;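 active means mean normalized replicate activation at least 10% and every replicate at or above 10%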
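material = 68-5-11 XiGFP fibroblast line | medium = DMEM plus 5-aza-dC sensitizer | schedule = 3 days compound exposure | benchmarks = positive control ellipticine, 6 µM final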
TROY NFkB inh – inhibitors of TROY-dependent NF-kB signaling | Q293 LMP1-TROYcd NF-kB luciferase reporter, 4 h | inhibition, % at 10 µM | 360,000 compounds, 0.98% hits | AID 1347056;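 active means compounds whose plate-normalised and pattern-corrected inhibition of the luciferase reporter signal at the single screening dose is 50% or more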
TWEAK-Fn14 inh – TWEAK-Fn14 signaling inhibition. inhibition, % at 10 µM. AID 1159606. TWEAK-stimulated Fn14 reporter cells, luciferase luminescence, 8 h. 360,000 compounds, 2% hits; in the data active means inhibition above about 50%
Large screens that a line does not name were inactive.

COc1ccccc1-c1ccc2c(c1)O[C@@H](CN(C)C(=O)c1ccccc1)[C@@H](C)CN([C@@H](C)CO)S2(=O)=O	none (no result: CaV13 FRET inh, TROY NFkB inh, TWEAK-Fn14 inh)
COCCCNC(=O)c1cc(-c2cccnc2)nc2ccccc12	TROY NFkB inh 57
CN(C)C(=O)[C@H]1[C@H](CO)[C@H]2Cn3c(ccc(C4=CCCCC4)c3=O)[C@@H]1N2Cc1ccccc1	none (no result: CaV13 FRET inh, TROY NFkB inh, TWEAK-Fn14 inh)
COCCn1c(C)cc(C(=O)COC(=O)CNC(=O)c2ccccc2)c1C	TROY NFkB inh 54, TWEAK-Fn14 inh 63
COc1cc(CN2CC3(CCN(C)CC3)c3c([nH]c4cc(OC)ccc34)[C@@H]2CO)cc(OC)c1	none (no result: CaV13 FRET inh, LGR2 inh, TROY NFkB inh, TWEAK-Fn14 inh)
COc1ccc(Cc2nnc(SCC(=O)NCCc3ccccc3)o2)cc1	none (no result: LGR2 inh, Xi reactivation)
C[C@@H]1CN([C@H](C)CO)S(=O)(=O)c2ccc(-c3ccncc3)cc2O[C@H]1CN(C)C(=O)c1cccc(F)c1	none (no result: CaV13 FRET inh, TROY NFkB inh, TWEAK-Fn14 inh)
Cc1ccccc1NC(=O)CN1C(=O)S/C(=C\c2ccc(-c3cc(C(=O)O)ccc3C)o2)C1=O	Xi reactivation 40.1
CCc1ccc(-c2csc(NC(=O)C3=NN(c4ccccc4)C(=O)CC3)n2)cc1	TROY NFkB inh 51, TWEAK-Fn14 inh 74
O=C(NNC(=O)c1cc(-c2cccnc2)nc2ccccc12)Nc1ccc(Cl)cc1	TROY NFkB inh 52
O=C(NNC(=O)c1cc(-c2ccccc2)nc2ccccc12)Nc1cccc(Cl)c1	TROY NFkB inh 69 (no result: CaV13 FRET inh, LGR2 inh, Xi reactivation)
C[C@H]1CCCCO[C@H](CN(C)C(=O)Cc2ccccc2)[C@@H](C)CN([C@@H](C)CO)C(=O)c2cc(NC(=O)Nc3ccccc3)ccc2O1	none (no result: CaV13 FRET inh, TROY NFkB inh, TWEAK-Fn14 inh)
Cc1cccc(S(=O)(=O)N2CCCCN3[C@H](CO)[C@H](c4ccc(C#CC(C)C)cc4)[C@@H]3C2)c1	none (no result: CaV13 FRET inh, TROY NFkB inh, TWEAK-Fn14 inh)
Cc1cccc(/C(N)=N/OC(=O)c2ccc3c(c2)OCO3)c1	LGR2 inh 54, TWEAK-Fn14 inh 63
CCOC(=O)Nc1oc2ccccc2c(=O)c1C	none (no result: LGR2 inh, Xi reactivation)
COc1ccc(C(=O)/C=C/c2ccc(N(C)C)cc2)c(OC)c1	none
CC(C)Cc1nnc(NC(=O)c2ccc(N3CCCC3=O)cc2)s1	none
Cc1nc(N)nc(N)c1-c1ccc(Cl)c(Cl)c1	none
O=C(NCCCSc1ccccc1)c1cc(Br)ccc1O	TWEAK-Fn14 inh 51
COc1ccc(C(=O)c2sc3nc(C)cc(-c4cccs4)c3c2N)cc1OC	Xi reactivation 25
Cc1cc(C(=O)COC(=O)CNC(=O)c2ccccc2)c(C)n1CC1CCCO1 (configuration not stated)	TWEAK-Fn14 inh 60
Cc1nn(C)c2ncc(C(=O)c3cc(F)ccc3O)cc12	none (no result: CaV13 FRET inh, Xi reactivation)
O=C(CN1C(=O)CSc2ccc(S(=O)(=O)N3CCOCC3)cc21)NCCc1ccccc1	TWEAK-Fn14 inh 97
COc1ccc(-c2cn3cc(C)ccc3n2)cc1F	LGR2 inh 90, TROY NFkB inh 61, TWEAK-Fn14 inh 76
Cc1cc(C(=O)COC(=O)c2cccc(S(=O)(=O)N(C)C)c2)c(C)n1CC1CCCO1 (configuration not stated)	none
COc1cccc(-c2ccc3c(c2)[C@@H]2[C@@H](CCN2S(=O)(=O)c2ccccc2F)[C@H](CO)N3)c1	none (no result: CaV13 FRET inh, TROY NFkB inh, TWEAK-Fn14 inh)
CN(Cc1cccc2cnccc12)C(=O)c1cc(COc2ccc(F)cc2F)on1	none
O=C1CC(=O)OC(c2ccc([N+](=O)[O-])cc2)O1	TWEAK-Fn14 inh 102 (no result: CaV13 FRET inh, LGR2 inh, Xi reactivation)
COc1ccc(C(C(=O)NC2CCCC2)N(C(=O)c2snc(C(N)=O)c2N)c2cc(C)ccc2OC)cc1OC (configuration not stated)	none
Cc1cc(/C=N/n2cnnc2)c(C)n1-c1ccc(OCc2ccc(Cl)cc2Cl)cc1	TROY NFkB inh 77, TWEAK-Fn14 inh 61 (no result: CaV13 FRET inh, LGR2 inh, Xi reactivation)
Cc1cc(C(=O)N/N=C2\CC(=O)CC(C)(C)C2)c(C)n1-c1ccccc1	TROY NFkB inh 53
C[C@@H]1CN([C@H](C)CO)C(=O)c2cc(NC(=O)Nc3ccc(F)cc3)ccc2O[C@@H](C)CCCCO[C@@H]1CN(C)C(=O)c1ccccc1	none (no result: CaV13 FRET inh, TROY NFkB inh, TWEAK-Fn14 inh)
O=C(Nc1ccc(N2CCN(C(=O)c3ccc(Cl)cc3)CC2)cc1)c1ccc2c(c1)OCCO2	TROY NFkB inh 70, TWEAK-Fn14 inh 92 (no result: Xi reactivation)
C[C@@H]1CN([C@@H](C)CO)C(=O)c2cc(-c3ccccc3F)cnc2O[C@@H]1CN(C)Cc1ccccc1	none (no result: CaV13 FRET inh, TROY NFkB inh, TWEAK-Fn14 inh)
COc1ccc(NC(=O)C2CCCN2S(=O)(=O)c2ccc(Cl)cc2)cc1 (configuration not stated)	TWEAK-Fn14 inh 77
C[C@H](CO)N1C[C@H](C)[C@@H](CN(C)C(=O)CC2CC2)Oc2cc(C#CC(C)(C)O)ccc2S1(=O)=O	none (no result: CaV13 FRET inh, TROY NFkB inh, TWEAK-Fn14 inh)
O=C(NN=Cc1c(O)ccc2ccccc12)c1ccc2c(c1)OCO2	none
COCCCNC(=O)c1c(N)n(/N=C/c2cccnc2)c2nc3ccccc3nc12	none (no result: CaV13 FRET inh, LGR2 inh, Xi reactivation)
Cc1ccc(N/C=C/C(=O)c2cccs2)cc1C	LGR2 inh 63
N/C(=N\OC(=O)c1ccccc1)c1ccccn1	LGR2 inh 95, TROY NFkB inh 75, TWEAK-Fn14 inh 96
CCC(C)NC(=O)c1c(N)n(/N=C/c2ccccn2)c2nc3ccccc3nc12 (configuration not stated)	TWEAK-Fn14 inh 63.8 (no result: Xi reactivation)
CC1=NN(c2nc(N)nc(/C(C#N)=C/c3ccc([N+](=O)[O-])o3)n2)C(C)(C)C1	Xi reactivation 73, TWEAK-Fn14 inh 71
CN(C)S(=O)(=O)c1ccc(C(=O)NCCOc2ccccc2)cc1	none (no result: LGR2 inh, Xi reactivation)
Cc1noc(C)c1NC(=O)Nc1ccc2c(c1)C(=O)N([C@H](C)CO)C[C@@H](C)[C@@H](CN(C)C(=O)Nc1ccc3c(c1)OCO3)OCCCC[C@@H](C)O2	none (no result: CaV13 FRET inh, TROY NFkB inh, TWEAK-Fn14 inh)
COc1ccc(OC)c(NC(=O)Nc2c(O)ccc3ccccc23)c1	none (no result: LGR2 inh)
C[C@@H]1CN([C@@H](C)CO)C(=O)c2cc(NS(=O)(=O)c3cn(C)cn3)ccc2O[C@@H](C)CCCCO[C@@H]1CN(C)C(=O)NC1CCCCC1	none (no result: CaV13 FRET inh, TROY NFkB inh, TWEAK-Fn14 inh)
O=C(C[C@H]1CC[C@H]2[C@@H](COC[C@H](O)CN2C(=O)Cc2ccccc2)O1)NC1CCCC1	none (no result: CaV13 FRET inh, TROY NFkB inh, TWEAK-Fn14 inh)
CCCCC(CCC(=O)O)(C(=O)OCC)c1csc(N)n1 (configuration not stated)	TWEAK-Fn14 inh 73 (no result: CaV13 FRET inh, LGR2 inh, Xi reactivation, TROY NFkB inh)
CCCCN(c1ccccc1)c1ncnc(N)c1[N+](=O)[O-]	TWEAK-Fn14 inh 83 (no result: Xi reactivation)
COc1ccc2c3c(n(C)c2c1)[C@H](CO)N(C)CC31CN(S(=O)(=O)c2cccc(F)c2)C1	none (no result: CaV13 FRET inh, TROY NFkB inh, TWEAK-Fn14 inh)
COc1ccc(C(=O)c2sc3nc(-c4ccc(OC)cc4)ccc3c2N)cc1	CaV13 FRET inh 134
O=C1C2C(C(=O)N1/N=C/c1ccc([N+](=O)[O-])o1)C1C=CC2C12CC2 (configuration not stated)	none
Cc1noc(C)c1NC(=O)Nc1ccc2c(c1)C(=O)N([C@H](C)CO)C[C@H](C)[C@@H](CN(C)C(=O)Nc1ccccc1)OCCCC[C@@H](C)O2	none (no result: CaV13 FRET inh, TROY NFkB inh, TWEAK-Fn14 inh)
N/C(=N\OC(=O)c1cccc(F)c1)c1ccccc1	none (no result: Xi reactivation)
C/C=C/c1ccc(C2[C@H]3CNC[C@@H]2N3Cc2ccccc2C(F)(F)F)cc1 (some centres not stated)	none (no result: CaV13 FRET inh, LGR2 inh, TROY NFkB inh, TWEAK-Fn14 inh)
COCCn1c(C)cc(C(=O)COC(=O)c2ccc[nH]c2=O)c1C	TROY NFkB inh 59, TWEAK-Fn14 inh 71
N/C(=N\NC(=O)Nc1ccc(Cl)cc1)c1ccccn1	TROY NFkB inh 64
